# ChEMBL document CHEMBL4477274, “Discovery of Novel Dot1L Inhibitors through a Structure-Based Fragmentation Approach” (ACS Med Chem Lett, 2016)
# Columns and labels:
# [1] = Tmax in Sprague-Dawley rat at 15 mg/kg, po administered via gastric intubation by LC-MS/MS analysis; type: ADME, organism-based; settings: in vivo
# Summary of the method: (§1)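 Oral dosing was given to male Sprague Dawley rats as a suspension at 15 mg/kg. Total blood concentrations were sampled over time to give Cmax, Tmax and AUC0-inf. Oral bioavailability was calculated at this dose.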
# [2] = Clearance in Sprague-Dawley rat at 1 mg/kg, iv administered as bolus dose measured up to 48 hrs by LC-MS/MS analysis; type: ADME, organism-based; settings: in vivo
# Summary of the method: (§2)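 Male Sprague Dawley rats received a single intravenous bolus at 1 mg/kg. Total blood concentrations were followed over time. Clearance, volume of distribution, half-life and AUC0-inf were derived from the blood profile.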
# [3] = AUC (0 to infinity) in Sprague-Dawley rat at 1 mg/kg, iv administered as bolus dose by LC-MS/MS analysis; type: ADME, organism-based; parameters: dose 1 mg/kg, route intravenous, time infinity; settings: in vivo; summary of the method: as §2
# [4] = Oral bioavailability in Sprague-Dawley rat at 15 mg/kg administered via gastric intubation measured up to 48 hrs by LC-MS/MS analysis; type: ADME, organism-based; settings: in vivo; summary of the method: as §1
# [5] = Volume of distribution in Sprague-Dawley rat at 1 mg/kg, iv administered as bolus dose measured up to 48 hrs by LC-MS/MS analysis; type: ADME, organism-based; settings: in vivo; summary of the method: as §2
# MV4-11 = assay: Antiproliferative activity against human MV4-11 cells harboring MLL-AF4 treated for 6 hrs measured after 8 days by Celltiter-Glo reagent based assay; type: functional, cell-based
# [6] = target: T1, Histone-lysine N-methyltransferase, H3 lysine-79 specific (Homo sapiens, UniProt Q8TEK3); assay: Inhibition of DOT1L in human MOLM13 cells assessed as suppression of HoxA9 gene after 72 hrs by luciferase reporter gene assay; type: cell-based
# T1 sequence (Q8TEK3 whole entry): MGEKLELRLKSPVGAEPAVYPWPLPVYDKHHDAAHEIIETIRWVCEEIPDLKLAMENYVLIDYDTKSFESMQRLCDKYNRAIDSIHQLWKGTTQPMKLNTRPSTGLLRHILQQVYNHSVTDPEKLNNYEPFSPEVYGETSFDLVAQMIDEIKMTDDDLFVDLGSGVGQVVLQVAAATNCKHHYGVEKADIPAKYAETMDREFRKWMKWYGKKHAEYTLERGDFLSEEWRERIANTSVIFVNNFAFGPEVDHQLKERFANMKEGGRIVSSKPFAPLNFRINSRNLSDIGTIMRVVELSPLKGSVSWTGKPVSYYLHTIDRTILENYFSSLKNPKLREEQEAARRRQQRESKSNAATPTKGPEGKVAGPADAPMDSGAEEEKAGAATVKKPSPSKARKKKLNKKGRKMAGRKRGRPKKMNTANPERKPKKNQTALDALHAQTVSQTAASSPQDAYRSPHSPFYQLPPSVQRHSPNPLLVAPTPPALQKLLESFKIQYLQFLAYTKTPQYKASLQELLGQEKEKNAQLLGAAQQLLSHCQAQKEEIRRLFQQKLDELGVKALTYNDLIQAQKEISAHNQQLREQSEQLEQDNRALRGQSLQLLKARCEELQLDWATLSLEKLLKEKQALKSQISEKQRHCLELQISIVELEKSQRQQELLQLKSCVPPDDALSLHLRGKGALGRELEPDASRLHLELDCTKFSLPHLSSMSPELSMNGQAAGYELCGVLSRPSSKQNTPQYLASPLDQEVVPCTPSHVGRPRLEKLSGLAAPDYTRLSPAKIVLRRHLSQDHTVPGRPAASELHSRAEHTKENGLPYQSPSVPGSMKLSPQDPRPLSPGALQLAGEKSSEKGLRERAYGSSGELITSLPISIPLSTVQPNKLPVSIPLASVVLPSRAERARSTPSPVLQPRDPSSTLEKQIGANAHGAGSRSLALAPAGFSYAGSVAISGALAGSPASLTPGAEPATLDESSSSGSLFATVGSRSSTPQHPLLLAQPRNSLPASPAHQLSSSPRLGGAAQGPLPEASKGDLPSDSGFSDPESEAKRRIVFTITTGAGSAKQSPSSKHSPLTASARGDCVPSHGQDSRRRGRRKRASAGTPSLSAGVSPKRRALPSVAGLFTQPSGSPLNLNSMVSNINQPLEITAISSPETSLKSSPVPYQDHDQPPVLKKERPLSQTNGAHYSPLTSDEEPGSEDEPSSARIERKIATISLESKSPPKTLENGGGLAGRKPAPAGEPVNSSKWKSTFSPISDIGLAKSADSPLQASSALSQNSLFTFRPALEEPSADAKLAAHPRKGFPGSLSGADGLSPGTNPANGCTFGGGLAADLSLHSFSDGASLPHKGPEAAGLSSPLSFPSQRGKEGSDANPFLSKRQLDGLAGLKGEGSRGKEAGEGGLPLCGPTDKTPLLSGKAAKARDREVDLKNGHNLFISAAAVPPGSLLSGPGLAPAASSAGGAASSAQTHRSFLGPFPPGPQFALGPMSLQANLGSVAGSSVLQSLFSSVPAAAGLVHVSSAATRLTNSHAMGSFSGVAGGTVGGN
# [7] = Drug level in Sprague-Dawley rat blood at 15 mg/kg, po administered via gastric intubation up to 24 hrs by LC-MS/MS analysis; type: ADME, organism-based; settings: in vivo; summary of the method: as §1
# [8] = Permeability of compound by HDM-PAMPA assay; type: ADME
# [9] = target: T1, Histone-lysine N-methyltransferase, H3 lysine-79 specific; assay: Inhibition of DOT1L in human HeLa cells assessed as reduction in H3K79me2 level after 72 hrs by ELISA; type: cell-based
# [10] = Cmax in Sprague-Dawley rat at 15 mg/kg, po administered via gastric intubation measured up to 48 hrs by LC-MS/MS analysis; type: ADME, organism-based; parameters: dose 15 mg/kg, route oral; settings: in vivo; summary of the method: as §1
# [11] = target: T1, Histone-lysine N-methyltransferase, H3 lysine-79 specific; assay: Inhibition of DOT1L (2 to 416 residues) (unknown origin) using biotinylated nucleosomes as substrate preincubated for 30 mins followed by substrate addition in presence of [3H-Me]SAM by scintillation proximity assay
# [12] = AUC (0 to infinity) in Sprague-Dawley rat at 15 mg/kg, po administered via gastric intubation by LC-MS/MS analysis; type: ADME, organism-based; parameters: dose 15 mg/kg, route oral, time infinity; settings: in vivo; summary of the method: as §1
# [13] = Half life in Sprague-Dawley rat at 1 mg/kg, iv administered as bolus dose by LC-MS/MS analysis; type: ADME, organism-based; settings: in vivo; summary of the method: as §2
smiles,measurement,setting,value
CNc1ccnc(Nc2ccc3sc(Cl)c(-c4cc(-c5c(C)ncn(C)c5=O)cnc4Cl)c3c2)n1,Tmax,[1],3.5 h
same,clearance,[2],84 mL/min/kg
same,AUC(0-inf),[3],0.396 µM·h
same,bioavailability,[4],40%
same,Vd,[5],10 L/kg
same,IC50,MV4-11,85 nM
same,IC50,[6],384 nM
same,Drug uptake,[7],Active
same,permeability,[8],Permeable
same,IC50,[9],23 nM
same,Cmax,[10],225 nM
same,IC50,[11],1.4 nM
same,Ki,[11],0.36 nM
same,AUC(0-inf),[12],2.37 µM·h
same,half-life,[13],1.7 h
Cc1cc2ccc(NC3=NC(=O)CN3)cc2n1-c1cccnc1Cl,IC50,[11],4100 nM
Cc1cc2ccc(Nc3nc(=O)cc[nH]3)cc2n1-c1cccnc1Cl,IC50,[11],1100 nM
CNc1ccnc(Nc2ccc3cc(C)n(-c4cc(-c5c(C)ccn(C)c5=O)cnc4Cl)c3c2)n1,IC50,[11],10 nM
Cc1cc2ccc(Nc3cccnn3)cc2n1-c1cccnc1Cl,IC50,[11],28000 nM
CNc1ccnc(Nc2ccc3cc(C)n(-c4cccnc4Cl)c3c2)n1,IC50,[11],280 nM
Cc1cc2ccc(Nc3nccc(N)n3)cc2n1-c1cccnc1Cl,IC50,[11],4300 nM
CNc1ccnc(Nc2ccc3cc(C)n(-c4ccccc4Oc4ccccc4)c3c2)n1,IC50,[11],150 nM
O=C(Cn1nnc(COc2ccccc2Cl)n1)NNC(=O)Nc1ccc(Cl)cc1,IC50,[11],14000 nM
O=C(Cn1nnnc1-c1ccccc1Cl)NNC(=O)Nc1ccc2ccn(-c3ccccc3Cl)c2c1,permeability,[8],Impermeable
same,IC50,[11],20 nM
O=C(Cn1nnnc1COc1ccccc1Cl)NNC(=O)Nc1ccc(Cl)cc1,IC50,[11],4400 nM
CNc1ccnc(Nc2ccc3cc(C)n(-c4ccccc4Oc4cnc5c(c4)ncn5C)c3c2)n1,IC50,MV4-11,128 nM
same,IC50,[6],340 nM
same,IC50,[9],16 nM
same,IC50,[11],0.4 nM
same,Ki,[11],0.08 nM
CCNC(=O)Nc1ccc2ccn(-c3ccccc3Cl)c2c1,IC50,[11],40000 nM
